Data published in ChEMBL document CHEMBL4823317, “Synthesis, in vitro cytotoxicity and biological evaluation of twenty novel 1,3-benzenedisulfonyl piperazines as antiplatelet agents” (Bioorg Med Chem, 2021).

Legend:
Blood [1] = test: Anti-platelet aggregation activity in rabbit venous blood assessed as inhibition of ADP-induced aggregation at 1.3 uM pre-treated for 2 mins followed by ADP addition by Born turbidimetric method relative to control; type: functional; settings: Oryctolagus cuniculus
Outline: (§1)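 Platelet-rich plasma from male rabbit (2–3 kg) ear-vein blood, citrate anticoagulated (3.8%, 9:1), spun 1000 rpm 10 min at room temperature; platelet-poor plasma (3000 rpm 10 min) as blank. Compound at 1.3 µM, from DMSO solution (DMSO 0.5% v/v vehicle control), preincubated 2 min in PRP before inducer. Inhibition% = (1 − D/S) × 100, where S is aggregation with solvent.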

Blood [2] = test: Anti-platelet aggregation activity in rabbit venous blood assessed as inhibition of arachidonic acid-induced aggregation at 1.3 uM pre-treated for 2 mins followed by ADP addition by Born turbidimetric method relative to control; type: functional; settings: Oryctolagus cuniculus; outline: as §1
Blood [3] = test: Anti-platelet aggregation activity in rabbit venous blood assessed as inhibition of collagen-induced aggregation at 1.3 uM pre-treated for 2 mins followed by ADP addition by Born turbidimetric method relative to control; type: functional; settings: Oryctolagus cuniculus; outline: as §1
Blood [4] = test: Anti-platelet aggregation activity in rabbit venous blood assessed as inhibition of ADP-induced aggregation pre-treated for 2 mins followed by ADP addition by Born turbidimetric method; type: functional, tissue-based; settings: Oryctolagus cuniculus
Outline: (§2)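 Rabbit PRP Born turbidimetry with the same 2 min compound preincubation. ADP or arachidonic acid as inducer. Compounds tested at 1.3, 0.65 and 0.325 µM. Inhibition% = (1 − D/S) × 100 versus the solvent control, and IC50 calculated from these inhibition rates.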

Blood [5] = test: Anti-platelet aggregation activity in rabbit venous blood assessed as inhibition of arachidonic acid-induced aggregation pre-treated for 2 mins followed by ADP addition by Born turbidimetric method; type: functional, tissue-based; settings: Oryctolagus cuniculus; outline: as §2
[6] = Cytotoxicity against mouse L929 cells assessed as cell survival at 10 uM incubated for 48 hrs by CCK-8 assay relative to control; type: cell-based; settings: read-out: Activity
Outline: (§3)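 L929 mouse fibroblasts seeded at 10,000 cells/well in RPMI-1640 and allowed to attach 24 h at 37 °C. Compounds then added at 10 and 100 µM for 48 h at 37 °C. Medium replaced with fresh medium, CCK-8 added, 30 min further incubation, absorbance read at 450 nm. Viability = Abs(test)/Abs(control) × 100%.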

[7] = Cytotoxicity against mouse L929 cells assessed as cell survival at 100 uM incubated for 48 hrs by CCK-8 assay relative to control; type: cell-based; settings: read-out: Activity; outline: as §3

| SMILES | inhibition at 1.3 µM (Blood [1]) | inhibition at 1.3 µM (Blood [2]) | inhibition at 1.3 µM (Blood [3]) | IC50 (Blood [4]) | IC50 (Blood [5]) | viability at 48 h, 10 µM [6] | viability at 48 h, 100 µM [7] |
| --- | --- | --- | --- | --- | --- | --- | --- |
| CCN1CCN(S(=O)(=O)c2ccc(OC)c(S(=O)(=O)N3CCN(CC)CC3)c2)CC1 | 24.3% | 22.4% | 42.6% | – | – | – | – |
| COc1ccc(S(=O)(=O)N2CCN(Cc3ccccc3)CC2)cc1S(=O)(=O)N1CCN(Cc2ccccc2)CC1 | 33.2% | 38.5% | 22.8% | 1.15 µM | 0.33 µM | 55.6% | 22.2% |
| CCOc1ccc(S(=O)(=O)N2CCN(CC)CC2)cc1S(=O)(=O)N1CCN(CC)CC1 | 28.8% | 29.9% | 41.7% | – | – | – | – |
| COc1ccc(S(=O)(=O)N2CCN(C(C)C)CC2)cc1S(=O)(=O)N1CCN(C(C)C)CC1 | 28.4% | 27.1% | 49.4% | – | – | – | – |
| COc1ccc(S(=O)(=O)N2CCN(c3ccc(C)cc3)CC2)cc1S(=O)(=O)N1CCN(c2ccc(C)cc2)CC1 | 30.4% | 34.1% | 32.6% | – | 0.68 µM | – | – |
| COc1ccc(S(=O)(=O)N2CCN(c3cccc(C)c3)CC2)cc1S(=O)(=O)N1CCN(c2cccc(C)c2)CC1 | 21.1% | 33.7% | 54.2% | – | 0.71 µM | 85.2% | 66.7% |
| CCOc1ccc(S(=O)(=O)N2CCN(Cc3ccccc3)CC2)cc1S(=O)(=O)N1CCN(Cc2ccccc2)CC1 | 24% | 20.1% | 49.8% | – | – | 55.6% | 22.2% |
| COc1ccc(S(=O)(=O)N2CCN(C)CC2)cc1S(=O)(=O)N1CCN(C)CC1 | 38.2% | 29.5% | 52.6% | 0.98 µM | – | 77.8% | 33.3% |
| COc1ccccc1N1CCN(S(=O)(=O)c2ccc(OC)c(S(=O)(=O)N3CCN(c4ccccc4OC)CC3)c2)CC1 | 28.7% | 28.1% | 27.6% | – | – | – | – |
| COc1ccc(S(=O)(=O)N2CCN(c3ccccc3C)CC2)cc1S(=O)(=O)N1CCN(c2ccccc2C)CC1 | 38.9% | 36.9% | 32.1% | 0.95 µM | 0.36 µM | – | – |
| CCOc1ccc(S(=O)(=O)N2CCN(c3ccccc3)CC2)cc1S(=O)(=O)N1CCN(c2ccccc2)CC1 | 40.1% | 23.6% | 26.9% | 0.91 µM | – | – | – |
| CCOc1ccc(S(=O)(=O)N2CCN(c3ccccc3F)CC2)cc1S(=O)(=O)N1CCN(c2ccccc2F)CC1 | 21% | 25.8% | 50.3% | – | – | 70.4% | 3.7% |
| COc1ccc(S(=O)(=O)N2CCN(c3ccccc3F)CC2)cc1S(=O)(=O)N1CCN(c2ccccc2F)CC1 | 28% | 40.6% | 28.8% | – | 0.48 µM | 77.8% | 66.7% |
| CCOc1ccc(S(=O)(=O)N2CCN(c3ccccc3OC)CC2)cc1S(=O)(=O)N1CCN(c2ccccc2OC)CC1 | 25.5% | 23.1% | 25.2% | – | – | – | – |
| CCOc1ccc(S(=O)(=O)N2CCN(c3ccc(C)cc3)CC2)cc1S(=O)(=O)N1CCN(c2ccc(C)cc2)CC1 | 43.6% | 43% | 28.5% | 0.72 µM | 0.26 µM | 51.8% | 7.4% |
| CCOc1ccc(S(=O)(=O)N2CCN(C)CC2)cc1S(=O)(=O)N1CCN(C)CC1 | 24.5% | 18.1% | 29.5% | – | – | – | – |
| CCOc1ccc(S(=O)(=O)N2CCN(c3ccccc3C)CC2)cc1S(=O)(=O)N1CCN(c2ccccc2C)CC1 | 28.9% | 33.1% | 41.6% | – | 0.65 µM | – | – |
| CCOc1ccc(S(=O)(=O)N2CCN(C(C)C)CC2)cc1S(=O)(=O)N1CCN(C(C)C)CC1 | 36.4% | 24.9% | 39% | 0.8 µM | – | – | – |
| CCOc1ccc(S(=O)(=O)N2CCN(c3cccc(C)c3)CC2)cc1S(=O)(=O)N1CCN(c2cccc(C)c2)CC1 | 50.3% | 34.8% | 48.8% | 0.45 µM | 0.43 µM | 56.6% | 33.3% |
| COc1ccc(S(=O)(=O)N2CCN(c3ccccc3)CC2)cc1S(=O)(=O)N1CCN(c2ccccc2)CC1 | 27.9% | 15.7% | 20.4% | – | – | – | – |
| CC(=O)Oc1ccccc1C(=O)O [ASPIRIN] | 46.3% | 38.5% | 49.1% | 0.44 µM | 0.43 µM | – | – |
| COc1ccc(C(=O)NCc2cccnc2)cc1C(=O)NCc1cccnc1 [PICOTAMIDE] | 45.5% | 37.1% | 49.2% | 0.47 µM | 0.34 µM | – | – |
